According to ChEMBL document CHEMBL4665652, “Discovery of novel quinoline sulphonamide derivatives as potent, selective and orally active RORγ inverse agonists” (Bioorg Med Chem Lett, 2019):

Key:
Cytochrome P450 3A4 = Cytochrome P450 3A4 (Homo sapiens, UniProt P08684); assay: Drug metabolism assessed as CYP3A4 (unknown origin) mediated metabolite formation; assay type: ADME
CYP2C9 = CYP2C9 (Homo sapiens, UniProt P11712); assay: Inhibition of CYP2C9 (unknown origin) at 1 uM relative to control; assay type: ADME
CYP3A4 = CYP3A4 (Homo sapiens, UniProt P08684); assay: Inhibition of CYP3A4 (unknown origin) at 1 uM relative to control; assay type: ADME
[1] = AUClast in mouse at 100 mg/kg, po; assay type: ADME, organism-based; design: time 0 - last, route oral, dose 100 mg/kg; conditions: in vivo
How it was run: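 Oral ascending-dose PK in mice at 100 mg/kg (ratios against 10 mg/kg), given as a suspension in 1% methylcellulose 400cp + 0.1% Poloxamer. Cmax, AUClast and t1/2 come from plasma profiles.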

[2] = Ratio of AUClast in mouse at 100 mg/kg, po to AUClast in mouse at 10 mg/kg, po; assay type: ADME, organism-based; conditions: in vivo
How it was run: (§1)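 Mice dosed orally at 10, 30 or 100 mg/kg as a suspension in 1% methylcellulose 400cp + 0.1% Poloxamer (188). Tmax, Cmax, AUClast and oral t1/2 were taken from plasma concentration–time profiles. Ratios are the value at each dose over the value at 10 mg/kg.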

[3] = Half life in mouse at 30 mg/kg, po; assay type: ADME, organism-based; conditions: in vivo; how it was run: as §1
[4] = Tmax in mouse at 100 mg/kg, po; assay type: ADME, organism-based; conditions: in vivo
How it was run: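 Mice dosed orally with an ascending-dose series at 10, 30 and 100 mg/kg. Compound given as a suspension in 1% methylcellulose 400cp + 0.1% poloxamer. Plasma Tmax taken from the concentration profiles. The Cmax ratio is expressed relative to the 10 mg/kg dose.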

[5] = Ratio of AUClast in mouse at 30 mg/kg, po to AUClast in mouse at 10 mg/kg, po; assay type: ADME, organism-based; conditions: in vivo; how it was run: as §1
[6] = AUClast in mouse at 30 mg/kg, po; assay type: ADME, organism-based; design: time 0 - last, route oral, dose 30 mg/kg; conditions: in vivo; how it was run: as §1
[7] = Half life in mouse at 10 mg/kg, po; assay type: ADME, organism-based; conditions: in vivo; how it was run: as §1
Mus musculus [8] = assay: Immunosuppressive activity in PLP (139 to 151 residues)-induced experimental autoimmune encephalomyelitis mouse model assessed as reduction in disease onset at 100 mg/kg, po administered bid starting from immunization relative to control; assay type: functional
How it was run: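 EAE induced in mice by immunization with proteolipid protein peptide PLP139-151; ascending paralysis develops 10–12 days post-immunization. Compound dosed orally b.i.d. starting from immunization. Disease onset/incidence scored relative to control.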

[9] = (§2) In vivo inverse agonist activity at RORgamma in MOG(35-55) peptide/PTX-induced mechanistic C57BL/6 mouse model assessed as anti-CD3 induced IL-10 level in serum at 100 mg/kg, po dosed for 5 days during MOG/PTX priming and followed by 45 mins prior to anti-CD3 challenge and measured after 2 hrs (reference value: -11%); assay type: functional; conditions: time 5 day
How it was run: (§3)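 Mice immunized with mouse MOG35-55 peptide plus pertussis toxin. After 5 days, compound given orally as a suspension in methylcellulose 400cp + 1% poloxamer, 45 min before an anti-CD3 challenge. Circulating cytokines measured 2 h later. Comparison vs vehicle by Dunnett post test.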

[10] = as §2, with “30” for “100”; assay type: functional; conditions: time 5 day; how it was run: as §3
[11] = as §2, with “IL-2” for “IL-10”, “relative to control” for “(reference value: -11%)”; assay type: functional; conditions: time 5 day; how it was run: as §3
[12] = as §2, with “IFNgamma” for “IL-10”, “relative to control” for “(reference value: -11%)”; assay type: functional; conditions: time 5 day; how it was run: as §3
[13] = as §2, with “IL-6” for “IL-10”, “relative to control” for “(reference value: -11%)”; assay type: functional; conditions: time 5 day; how it was run: as §3
[14] = as §2, with “IL-6” for “IL-10”, “10” for “100”, “relative to control” for “(reference value: -11%)”; assay type: functional; conditions: time 5 day; how it was run: as §3
[15] = as §2, with “IL-22” for “IL-10”, “relative to control” for “(reference value: -11%)”; assay type: functional; conditions: time 5 day; how it was run: as §3
[16] = as §2, with “IL-22” for “IL-10”, “30” for “100”, “relative to control” for “(reference value: -11%)”; assay type: functional; conditions: time 5 day; how it was run: as §3
[17] = as §2, with “IL-17F” for “IL-10”, “relative to control” for “(reference value: -11%)”; assay type: functional; conditions: time 5 day; how it was run: as §3
[18] = as §2, with “IL-17F” for “IL-10”, “10” for “100”, “relative to control” for “(reference value: -11%)”; assay type: functional; conditions: time 5 day; how it was run: as §3
[19] = Half life in mouse at 1 mg/kg, iv; assay type: ADME, organism-based; conditions: in vivo
How it was run: (§4)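 Mouse PK with iv 1 mg/kg and po 10 mg/kg, oral dose as a suspension in 1% methylcellulose 400cp + 0.1% Poloxamer 188. Plasma clearance (total and unbound), iv t1/2 and oral bioavailability F were derived from the iv and po profiles.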

[20] = Oral bioavailability in mouse at 10 mg/kg; assay type: ADME, organism-based; conditions: in vivo; how it was run: as §4
[21] = Unbound plasma clearance in mouse at 10 mg/kg, po or 1 mg/kg, iv; assay type: ADME, organism-based; conditions: in vivo
How it was run: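 Mouse PK using two routes: iv at 1 mg/kg and po at 10 mg/kg. The po dose was a suspension in 1% methylcellulose 400cp + 0.1% Poloxamer 188. Unbound plasma clearance derived from the plasma profiles.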

[22] = Cmax in mouse at 10 mg/kg, po; assay type: ADME, organism-based; design: route oral, dose 10 mg/kg; conditions: in vivo; how it was run: as §1
[23] = Stability in mouse microsomes assessed as unbound intrinsic clearance; assay type: ADME, Microsome
How it was run: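 Unbound intrinsic clearance measured in human and mouse liver microsomes, expressed in L/h/kg. Values are geometric means of at least two separate runs.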

[24] = as §2, with “IL-17F” for “IL-10”, “30” for “100”, “relative to control” for “(reference value: -11%)”; assay type: functional; conditions: time 5 day; how it was run: as §3
[25] = as §2, with “TNFalpha” for “IL-10”, “relative to control” for “(reference value: -11%)”; assay type: functional; conditions: time 5 day; how it was run: as §3
Mus musculus [26] = assay: (§5) In vivo inverse agonist activity at RORgamma in po dosed MOG(35-55) peptide/PTX-induced mechanistic C57BL/6 mouse model assessed as anti-CD3 induced IL-17A level in serum dosed for 5 days during MOG/PTX priming and followed by 45 mins prior to anti-CD3 challenge and measured after 2 hrs relative to control; assay type: functional, organism-based; conditions: dose mg/kg 10-100, time 5.0 day; how it was run: as §3
Mus musculus [27] = assay: as §5, with “IL-22” for “IL-17A”; assay type: functional, organism-based; conditions: dose mg/kg 10-100, time 5.0 day; how it was run: as §3

CYP2C9, sequence (P11712 whole entry): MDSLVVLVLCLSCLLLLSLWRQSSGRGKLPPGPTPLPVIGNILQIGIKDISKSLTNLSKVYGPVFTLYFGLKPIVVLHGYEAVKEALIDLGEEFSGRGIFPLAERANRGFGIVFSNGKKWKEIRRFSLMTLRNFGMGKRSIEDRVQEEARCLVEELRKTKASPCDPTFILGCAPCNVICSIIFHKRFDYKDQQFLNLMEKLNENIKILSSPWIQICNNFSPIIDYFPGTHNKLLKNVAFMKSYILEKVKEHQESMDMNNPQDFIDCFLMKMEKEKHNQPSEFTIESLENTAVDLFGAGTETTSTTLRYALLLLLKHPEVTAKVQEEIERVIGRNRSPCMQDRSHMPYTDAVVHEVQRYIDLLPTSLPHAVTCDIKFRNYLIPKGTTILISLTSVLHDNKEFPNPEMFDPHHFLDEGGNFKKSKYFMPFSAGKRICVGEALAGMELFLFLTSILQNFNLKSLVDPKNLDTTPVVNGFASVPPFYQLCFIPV
Cytochrome P450 3A4, sequence (P08684 whole entry): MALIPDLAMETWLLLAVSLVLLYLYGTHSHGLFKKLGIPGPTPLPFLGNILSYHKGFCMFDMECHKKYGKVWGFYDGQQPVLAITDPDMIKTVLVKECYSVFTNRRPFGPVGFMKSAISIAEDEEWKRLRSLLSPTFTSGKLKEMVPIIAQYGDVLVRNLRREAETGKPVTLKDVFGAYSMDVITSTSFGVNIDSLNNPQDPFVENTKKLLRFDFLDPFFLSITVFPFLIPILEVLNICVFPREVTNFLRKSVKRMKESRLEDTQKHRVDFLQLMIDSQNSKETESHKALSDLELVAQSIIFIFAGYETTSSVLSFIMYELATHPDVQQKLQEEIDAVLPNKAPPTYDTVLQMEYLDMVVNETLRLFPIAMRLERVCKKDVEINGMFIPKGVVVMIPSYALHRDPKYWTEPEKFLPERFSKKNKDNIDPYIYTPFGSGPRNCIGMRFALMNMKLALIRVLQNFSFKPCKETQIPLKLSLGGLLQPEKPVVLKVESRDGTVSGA
CYP3A4, sequence (P08684 whole entry): as above

Fm (Cytochrome P450 3A4): 87%
inhibition at 1 µM (CYP2C9): 100%
inhibition at 1 µM (CYP3A4): 99%
AUC(0-t) [1]: 270 µg·h/mL
Ratio [2]: 58
half-life [3]: 1 h
Tmax [4]: 3 h
Ratio [5]: 8.8
AUC(0-t) [6]: 34.2 µg·h/mL
half-life [7]: < 1 h
half-life [19]: 9.6 min
bioavailability [20]: 64%
CL free [21]: 1620 mL/min/kg
Cmax [22]: 3320 ng/mL
CL free [23]: 100 mL/min/kg
SMILES: CNC(=O)[C@@H]1CCCN1S(=O)(=O)c1ccc(Cl)c(COc2cccc3c(-c4cncn4C)cc(C(C)C)nc23)c1Cl
inhibition in vivo at 100 mg/kg (Mus musculus [8]): 76%
Activity [9]: 807%
Activity [10]: 66%
Activity [11]: -46%
Activity [12]: -81%
Activity [13]: -21%
Activity [14]: -29%
Activity [15]: -45%
Activity [16]: -46%
Activity [17]: -60%
Activity [18]: -20%
Activity [24]: -49%
Activity [25]: -32%
Activity (Mus musculus [26]): Dose-dependent effect
Activity (Mus musculus [27]): Dose-dependent effect
